According to ChEMBL document CHEMBL1177685, “Novel structure-activity relationships and selectivity profiling of cage dimeric 1,4-dihydropyridines as multidrug resistance (MDR) modulators” (Bioorg Med Chem, 2010):

What was measured:
Assay type in all cases: cell-based
[1] = biological target: T1, Broad substrate specificity ATP-binding cassette transporter ABCG2 (Homo sapiens, UniProt Q9UNQ0); experiment: Inhibition of BCRP expressed in human EPG-257RNOV cells at 1 uM relative to control
T1 sequence (Q9UNQ0 whole entry): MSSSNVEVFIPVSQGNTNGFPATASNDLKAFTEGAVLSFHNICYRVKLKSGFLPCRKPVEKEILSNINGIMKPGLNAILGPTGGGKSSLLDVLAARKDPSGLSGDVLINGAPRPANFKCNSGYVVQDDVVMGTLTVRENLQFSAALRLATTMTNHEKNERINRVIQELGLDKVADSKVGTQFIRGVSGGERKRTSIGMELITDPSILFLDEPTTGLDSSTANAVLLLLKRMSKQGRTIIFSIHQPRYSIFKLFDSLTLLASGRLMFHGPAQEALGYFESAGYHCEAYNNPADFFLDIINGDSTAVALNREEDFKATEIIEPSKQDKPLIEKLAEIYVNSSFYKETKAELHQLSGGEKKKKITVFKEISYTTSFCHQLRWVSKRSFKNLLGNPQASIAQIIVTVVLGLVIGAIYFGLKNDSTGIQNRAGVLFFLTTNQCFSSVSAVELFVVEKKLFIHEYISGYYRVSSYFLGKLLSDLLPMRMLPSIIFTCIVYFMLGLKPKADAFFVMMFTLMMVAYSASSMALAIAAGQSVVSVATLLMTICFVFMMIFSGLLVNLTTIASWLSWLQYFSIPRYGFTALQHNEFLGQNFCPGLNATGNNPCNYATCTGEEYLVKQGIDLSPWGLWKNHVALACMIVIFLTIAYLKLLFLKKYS
Procedure, shortened: (§1)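 BCRP-overexpressing EPG85-257RNOV gastric carcinoma cells (kept in medium with mitoxantrone 0.2 µg/mL), 0.5×10^6 cells/mL, exposed to inhibitor 20 min at 37 °C. Mitoxantrone (20 µM final) then added for 60 min at 37 °C. Cells trypsinized, washed in ice-cold PBS, 10,000 events read by flow cytometry (488 nm excitation, 670 nm filter). R = treated/untreated fluorescence quotient, divided by the same quotient in parental EPG85-257P.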

[2] = biological target: ATP-binding cassette sub-family C member 2 (Homo sapiens, UniProt Q92887); experiment: Inhibition of MRP2 expressed in human A2780 cells at 10 uM relative to control; conditions: a2780, 10 µM
Chain of ATP-binding cassette sub-family C member 2 (Q92887 whole entry): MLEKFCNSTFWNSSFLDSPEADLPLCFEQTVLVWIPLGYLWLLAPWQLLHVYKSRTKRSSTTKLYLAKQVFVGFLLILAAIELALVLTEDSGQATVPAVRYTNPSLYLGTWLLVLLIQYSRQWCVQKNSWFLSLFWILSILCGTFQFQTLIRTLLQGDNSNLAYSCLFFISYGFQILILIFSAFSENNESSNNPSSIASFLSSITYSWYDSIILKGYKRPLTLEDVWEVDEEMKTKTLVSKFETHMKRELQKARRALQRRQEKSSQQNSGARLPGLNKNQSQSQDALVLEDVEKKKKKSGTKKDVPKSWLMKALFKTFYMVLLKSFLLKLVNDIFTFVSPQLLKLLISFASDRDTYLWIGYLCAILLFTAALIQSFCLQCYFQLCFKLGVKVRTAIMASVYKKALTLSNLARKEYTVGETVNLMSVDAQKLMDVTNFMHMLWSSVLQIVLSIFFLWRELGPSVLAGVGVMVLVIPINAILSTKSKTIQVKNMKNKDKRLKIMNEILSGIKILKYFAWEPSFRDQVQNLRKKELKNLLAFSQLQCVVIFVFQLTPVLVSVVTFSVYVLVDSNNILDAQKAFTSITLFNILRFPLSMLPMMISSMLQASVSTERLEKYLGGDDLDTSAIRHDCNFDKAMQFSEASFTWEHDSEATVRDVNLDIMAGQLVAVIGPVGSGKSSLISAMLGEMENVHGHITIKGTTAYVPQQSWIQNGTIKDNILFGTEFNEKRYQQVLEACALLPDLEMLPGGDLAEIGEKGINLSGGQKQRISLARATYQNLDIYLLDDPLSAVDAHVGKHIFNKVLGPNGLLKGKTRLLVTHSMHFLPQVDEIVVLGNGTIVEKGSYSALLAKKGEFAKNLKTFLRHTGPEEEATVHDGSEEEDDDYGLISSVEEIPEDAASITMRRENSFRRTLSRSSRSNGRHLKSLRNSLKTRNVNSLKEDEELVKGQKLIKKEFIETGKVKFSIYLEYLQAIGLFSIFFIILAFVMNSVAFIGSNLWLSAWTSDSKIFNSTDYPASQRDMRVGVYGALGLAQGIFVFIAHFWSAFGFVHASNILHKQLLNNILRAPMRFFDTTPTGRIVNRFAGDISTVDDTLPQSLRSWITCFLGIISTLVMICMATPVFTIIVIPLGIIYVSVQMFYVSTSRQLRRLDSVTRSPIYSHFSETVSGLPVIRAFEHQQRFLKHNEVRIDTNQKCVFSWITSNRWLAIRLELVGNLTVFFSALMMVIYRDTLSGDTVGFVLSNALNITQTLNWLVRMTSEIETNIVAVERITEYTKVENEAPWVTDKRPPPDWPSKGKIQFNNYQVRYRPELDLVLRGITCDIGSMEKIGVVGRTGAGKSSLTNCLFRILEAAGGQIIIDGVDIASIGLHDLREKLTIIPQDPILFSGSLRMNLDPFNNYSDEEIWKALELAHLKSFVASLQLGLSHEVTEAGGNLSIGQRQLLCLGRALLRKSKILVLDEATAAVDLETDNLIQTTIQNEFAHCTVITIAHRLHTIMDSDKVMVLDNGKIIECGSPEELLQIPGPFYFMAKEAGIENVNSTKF
Procedure, shortened: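 Cisplatin-induced A2780RCIS ovarian cells (maintained with cisplatin 10 ng/mL) and parental A2780P were seeded for 24 h, given fresh medium with inhibitor for 20 min at 37 °C, then carboxyfluorescein diacetate (2 µM final) for 40 min at 37 °C. After ice-cold PBS washes, 10,000 events were read by flow cytometry (488 nm excitation, 530 nm filter). MRP2 value = A2780RCIS uptake minus the MRP1-specific uptake in A2780P.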

L5178Y [3] = experiment: Inhibition of Pgp expressed in mouse L5178Y cells at 1 uM relative to control
Procedure, shortened: (§2)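 L5178Y mouse T lymphoma cells transduced with human mdr1 retrovirus (colchicine-selected) and parental L5178Y, 2×10^6/mL in serum-free McCoy's 5A, preincubated with inhibitor 10 min at rt. Rhodamine 123 (5.2 µM final) added for 20 min at 37 °C. Cells washed twice, resuspended in PBS, 1×10^4 cells read by flow cytometry. R = treated/untreated fluorescence ratio, divided by the parental-line ratio.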

L5178Y [4] = experiment: Inhibition of Pgp expressed in mouse L5178Y cells at 10 uM relative to control; procedure, shortened: as §2
[5] = biological target: T1, Broad substrate specificity ATP-binding cassette transporter ABCG2; experiment: Inhibition of BCRP expressed in human EPG-257RNOV cells at 0.1 uM relative to control; procedure, shortened: as §1
[6] = biological target: Multidrug resistance-associated protein 1 (Homo sapiens, UniProt P33527); experiment: Inhibition of MRP1 expressed in human A2780 cells at 10 uM relative to control; conditions: a2780, 10 µM
Chain of Multidrug resistance-associated protein 1 (P33527 whole entry): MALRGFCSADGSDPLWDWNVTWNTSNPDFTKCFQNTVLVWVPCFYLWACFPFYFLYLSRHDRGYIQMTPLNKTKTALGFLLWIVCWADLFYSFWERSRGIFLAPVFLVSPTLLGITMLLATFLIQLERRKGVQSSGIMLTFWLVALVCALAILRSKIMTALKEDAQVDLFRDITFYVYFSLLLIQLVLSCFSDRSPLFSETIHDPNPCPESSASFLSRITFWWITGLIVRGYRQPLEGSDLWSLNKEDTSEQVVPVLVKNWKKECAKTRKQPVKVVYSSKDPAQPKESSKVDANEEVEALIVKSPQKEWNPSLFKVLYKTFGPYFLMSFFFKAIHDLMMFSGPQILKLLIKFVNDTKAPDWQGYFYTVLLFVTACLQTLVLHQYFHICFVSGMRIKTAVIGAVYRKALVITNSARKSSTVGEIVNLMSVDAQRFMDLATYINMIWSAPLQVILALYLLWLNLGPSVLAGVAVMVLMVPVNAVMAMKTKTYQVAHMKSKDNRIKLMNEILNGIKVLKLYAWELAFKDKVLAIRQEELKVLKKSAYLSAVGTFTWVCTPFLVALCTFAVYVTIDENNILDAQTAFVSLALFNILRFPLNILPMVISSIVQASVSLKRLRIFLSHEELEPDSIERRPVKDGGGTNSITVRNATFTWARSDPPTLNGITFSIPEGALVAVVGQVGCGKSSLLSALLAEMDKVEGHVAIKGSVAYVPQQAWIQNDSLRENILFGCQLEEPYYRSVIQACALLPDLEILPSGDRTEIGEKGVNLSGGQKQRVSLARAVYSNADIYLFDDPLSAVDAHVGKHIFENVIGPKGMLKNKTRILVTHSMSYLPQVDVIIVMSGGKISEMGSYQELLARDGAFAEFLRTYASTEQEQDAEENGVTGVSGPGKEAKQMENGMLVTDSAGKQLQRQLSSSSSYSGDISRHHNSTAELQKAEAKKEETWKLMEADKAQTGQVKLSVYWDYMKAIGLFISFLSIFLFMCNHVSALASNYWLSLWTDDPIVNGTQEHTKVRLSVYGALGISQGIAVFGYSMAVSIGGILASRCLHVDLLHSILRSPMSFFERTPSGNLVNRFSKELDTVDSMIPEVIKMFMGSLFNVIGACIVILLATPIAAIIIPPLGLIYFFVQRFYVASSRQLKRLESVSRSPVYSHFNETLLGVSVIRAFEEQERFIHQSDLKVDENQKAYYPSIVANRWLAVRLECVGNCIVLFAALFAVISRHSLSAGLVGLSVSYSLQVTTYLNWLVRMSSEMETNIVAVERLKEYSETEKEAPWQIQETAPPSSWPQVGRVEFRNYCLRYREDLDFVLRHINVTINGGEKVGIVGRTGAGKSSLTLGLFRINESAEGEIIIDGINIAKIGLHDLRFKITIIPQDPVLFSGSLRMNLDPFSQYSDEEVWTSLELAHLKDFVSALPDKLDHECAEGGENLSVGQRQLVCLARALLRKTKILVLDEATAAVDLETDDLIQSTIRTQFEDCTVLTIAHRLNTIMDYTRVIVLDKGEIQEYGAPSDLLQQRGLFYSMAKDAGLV

SMILES | Ratio [1] | Ratio [2] | Ratio [5] | Ratio [6] | Ratio (L5178Y [3]) | Ratio (L5178Y [4])
OC[C@]12C3N(Cc4ccccc4)C4[C@@]5(CO)C(N(Cc6ccccc6)C1[C@]3(CO)[C@@H]5c1cccc(O)c1)[C@]4(CO)[C@@H]2c1cccc(O)c1 | 1.1 | 1.05 |  | 1.3 | 1.2 | 3
COc1ccc2c(c1)c(CC(=O)O)c(C)n2C(=O)c1ccc(Cl)cc1 [INDOMETHACIN] |  | 0.75 |  | 4.1 |  | 
OC[C@]12C3N(Cc4ccccc4)C4[C@@]5(CO)C(N(Cc6ccccc6)C1[C@]3(CO)[C@@H]5c1cccc(OCc3ccccc3)c1)[C@]4(CO)[C@@H]2c1cccc(OCc2ccccc2)c1 | 2.8 | 0.97 | 1.3 | 1.9 | 65 | 125
OC[C@]12C3N(Cc4ccc(O)cc4)C4[C@@]5(CO)C(N(Cc6ccc(O)cc6)C1[C@]3(CO)[C@@H]5c1ccccc1)[C@]4(CO)[C@@H]2c1ccccc1 | 1.1 | 0.82 |  | 1.6 | 1.5 | 3.3
OC[C@]12C3N(Cc4ccncc4)C4[C@@]5(CO)C(N(Cc6ccncc6)C1[C@]3(CO)[C@@H]5c1ccccc1)[C@]4(CO)[C@@H]2c1ccccc1 | 1.3 | 0.8 |  | 1.2 | 1.5 | 1.1
OC[C@]12C3N(Cc4ccccc4)C4[C@@]5(CO)C(N(Cc6ccccc6)C1[C@]3(CO)[C@@H]5c1ccccc1)[C@]4(CO)[C@@H]2c1ccccc1 | 1.9 | 1.02 | 1.1 | 2.3 | 4.1 | 29
OC[C@]12C3N(Cc4ccccc4)C4[C@@]5(CO)C(N(Cc6ccccc6)C1[C@]3(CO)[C@@H]5c1ccncc1)[C@]4(CO)[C@@H]2c1ccncc1 | 1.2 | 0.74 |  | 2.2 | 2.4 | 7.7
OC[C@]12C3N(Cc4ccccc4)C4[C@@]5(CO)C(N(Cc6ccccc6)C1[C@]3(CO)[C@@H]5c1ccc(O)cc1)[C@]4(CO)[C@@H]2c1ccc(O)cc1 | 1.5 | 0.63 |  | 1.8 | 1.3 | 1.5
OC[C@]12C3N(Cc4ccc(OCc5ccccc5)cc4)C4[C@@]5(CO)C(N(Cc6ccc(OCc7ccccc7)cc6)C1[C@]3(CO)[C@@H]5c1ccccc1)[C@]4(CO)[C@@H]2c1ccccc1 | 1.2 | 0.75 |  | 2.5 | 2.3 | 28
COc1ccc2c3c([nH]c2c1)[C@H](C=C(C)C)N1C(=O)[C@@H]2CCCN2C(=O)[C@@H]1C3 [FUMITREMORGIN] | 6 |  | 1.9 |  |  | 

Second part, led by results:

Ratio [1] | Ratio [2] | Ratio [5] | Ratio [6] | SMILES | Ratio (L5178Y [3]) | Ratio (L5178Y [4])
3.5 | 1.56 | 1.4 | 1 | OC[C@]12C3N(Cc4ccccc4)C4[C@@]5(CO)C(N(Cc6ccccc6)C1[C@]3(CO)[C@@H]5c1ccc(OCc3ccccc3)cc1)[C@]4(CO)[C@@H]2c1ccc(OCc2ccccc2)cc1 | 3.3 | 47
 | 0.9 |  | 1.1 | OC[C@]12C3N(Cc4cccnc4)C4[C@@]5(CO)C(N(Cc6cccnc6)C1[C@]3(CO)[C@@H]5c1ccccc1)[C@]4(CO)[C@@H]2c1ccccc1 | 1.2 | 1.1
6.1 | 1.25 | 1.5 | 4.8 | COc1ccc(CN2C3[C@]4(CO)C5N(Cc6ccc(OC)cc6)C6[C@@](CO)(C2[C@]6(CO)[C@H]4c2ccc(OC)cc2)[C@H](c2ccc(OC)cc2)[C@@]35CO)cc1 | 3.1 | 46
3.2 | 1.1 | 1.2 | 3.4 | COc1ccc(CN2C3[C@]4(CO)C5N(Cc6ccc(OC)cc6)C6[C@@](CO)(C2[C@]6(CO)[C@H]4c2ccccc2)[C@H](c2ccccc2)[C@@]35CO)cc1 | 3.5 | 13
4.2 | 0.97 | 1.5 | 2.8 | OC[C@]12C3N(Cc4cccc(OCc5ccccc5)c4)C4[C@@]5(CO)C(N(Cc6cccc(OCc7ccccc7)c6)C1[C@]3(CO)[C@@H]5c1ccccc1)[C@]4(CO)[C@@H]2c1ccccc1 | 117 | 205
